Assay results reported in ChEMBL document CHEMBL5370680, “Design and Biological Evaluation of Piperazine-Bearing Nitrobenzamide Hypoxia/GDEPT Prodrugs: The Discovery of CP-506” (ACS Med Chem Lett, 2023).

Assays:
HCT-116 [1] = test: Antiproliferative activity against human HCT-116 cells overexpressing cytochrome P450 oxidoreductase assessed as inhibition of cell growth incubated for 4 hrs under aerobic condition and measured after 5 days regrowth under aerobic condition; type: functional, cell-based
Outline: (§1)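 Low-density monolayer antiproliferative assay. Cells exposed to prodrug for 4 h under aerobic or anoxic conditions, then regrown aerobically for 5 days. IC50 is the concentration giving 50% growth inhibition versus untreated controls. Mean values reported, CV <20%.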

HCT-116 [2] = test: Antiproliferative activity against human HCT-116 cells in three-dimensional cell culture multicellular layer expressing AKR1C3 assessed as fold change in plating efficiency at 10 uM; type: functional
Outline: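 100% AKR1C3-expressing HCT116 MCLs, against wild-type HCT116 MCLs, exposed to 10 μM prodrug. Clonogenic plating efficiency measured. Fold change is the plating-efficiency ratio between wild-type and transfected MCLs. ≥3 independent experiments.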

[3] = Selectivity ratio of IC50 for antiproliferative activity against wild type human NCI-H1299 cells to IC50 for antiproliferative activity against human NCI-H1299 cells expressing NfsA of Escherichia coli; type: functional; settings: time 4 hrs
Outline: (§2)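 Ratio of mean IC50 in non-transfected wild-type cells to mean IC50 in the AKR1C3- or NfsA_Ec-transfected line. IC50 is from a 4 h prodrug exposure and 5 days' regrowth.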

[4] = Selectivity ratio of IC50 for antiproliferative activity against human HCT-116 cells overexpressing cytochrome P450 oxidoreductase assessed as inhibition of cell growth under aerobic condition to IC50 for antiproliferative activity against human HCT-116 cells overexpressing cytochrome P450 oxidoreductase assessed as inhibition of cell growth under anoxic condition; type: functional
Outline: (§3)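 Hypoxic cytotoxicity ratio is aerobic IC50 divided by anoxic IC50. Each IC50 comes from a 4 h drug exposure under aerobic or anoxic conditions, followed by 5 days' aerobic regrowth, relative to untreated controls.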

[5] = Selectivity ratio of IC50 for antiproliferative activity against wild type human NCI-H1299 cells to IC50 for antiproliferative activity against human NCI-H1299 cells expressing AKR1C3; type: functional; settings: time 4 hrs; outline: as §2
HCT-116 [6] = test: Antiproliferative activity against human HCT-116 cells overexpressing cytochrome P450 oxidoreductase assessed as inhibition of cell growth incubated for 4 hrs under anoxic condition and measured after 5 days regrowth under aerobic condition; type: functional, cell-based; outline: as §1
NCI-H1299 [7] = test: Antiproliferative activity against human NCI-H1299 cells expressing AKR1C3 assessed as cell growth inhibition measured after 4 hrs; type: functional, cell-based; settings: NCI-H1299, 4 h
Outline: (§4)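 Monolayer antiproliferative assay using wild-type cells and isogenic lines transfected with AKR1C3 or E. coli NfsA. Cells exposed to prodrug for 4 h, then regrown for 5 days. IC50 is 50% growth inhibition versus untreated controls. Mean values reported, CV <20%.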

HCT-116 [8] = test: Antiproliferative activity against human HCT-116 cells assessed as inhibition of cell growth incubated for 4 hrs under aerobic condition and measured after 5 days regrowth under aerobic condition; type: functional, cell-based; outline: as §1
HCT-116 [9] = test: Antiproliferative activity against human HCT-116 cells in three-dimensional cell culture multicellular layer expressing NfsA of Escherichia coli assessed as fold change in plating efficiency at 10 uM; type: functional
Outline: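 Mixed MCLs of wild-type HCT116 with 3% NfsA_Ec-expressing cells, against 100% wild-type MCLs, exposed to 10 μM prodrug. Clonogenic plating efficiency measured. Fold change is the plating-efficiency ratio between wild-type and transfected MCLs. ≥3 independent experiments.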

[10] = Selectivity ratio of IC50 for antiproliferative activity against human SiHa cells assessed as inhibition of cell growth under aerobic condition to IC50 for antiproliferative activity against human SiHa cells assessed as inhibition of cell growth under anoxic condition; type: functional; outline: as §3
[11] = Selectivity ratio of IC50 for antiproliferative activity against wild type human HCT-116 cells to IC50 for antiproliferative activity against human HCT-116 cells expressing NfsA of Escherichia coli; type: functional; settings: time 4 hrs; outline: as §2
[12] = Octanol/water partition coefficient, log D of the compound at pH 7.4; type: physicochemical
Outline: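 Octanol–water partition coefficient by shake-flask method at pH 7.4.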

SiHa [13] = test: Antiproliferative activity against human SiHa cells assessed as inhibition of cell growth incubated for 4 hrs under aerobic condition and measured after 5 days regrowth under aerobic condition; type: functional, cell-based; outline: as §1
HCT-116 [14] = test: Antiproliferative activity against human HCT-116 cells expressing AKR1C3 assessed as cell growth inhibition measured after 4 hrs; type: functional, cell-based; settings: HCT-116, 4 h; outline: as §4
NCI-H1299 [15] = test: Antiproliferative activity against wild type human NCI-H1299 cells assessed as cell growth inhibition measured after 4 hrs; type: functional, cell-based; settings: NCI-H1299, 4 h; outline: as §4
NCI-H1299 [16] = test: Antiproliferative activity against human NCI-H1299 cells expressing NfsA of Escherichia coli assessed as cell growth inhibition measured after 4 hrs; type: functional; settings: NCI-H1299, 4 h; outline: as §4
[17] = Selectivity ratio of IC50 for antiproliferative activity against wild type human HCT-116 cells to IC50 for antiproliferative activity against human HCT-116 cells expressing AKR1C3; type: functional; settings: time 4 hrs; outline: as §2
[18] = Selectivity ratio of IC50 for antiproliferative activity against human HCT-116 cells assessed as inhibition of cell growth under aerobic condition to IC50 for antiproliferative activity against human HCT-116 cells assessed as inhibition of cell growth under anoxic condition; type: functional; outline: as §3
HCT-116 [19] = test: Antiproliferative activity against wild type human HCT-116 cells assessed as cell growth inhibition measured after 4 hrs; type: functional, cell-based; settings: HCT-116, 4 h; outline: as §4
HCT-116 [20] = test: Antiproliferative activity against human HCT-116 cells expressing NfsA of Escherichia coli assessed as cell growth inhibition measured after 4 hrs; type: functional; settings: HCT-116, 4 h; outline: as §4
HCT-116 [21] = test: Antiproliferative activity against human HCT-116 cells assessed as inhibition of cell growth incubated for 4 hrs under anoxic condition and measured after 5 days regrowth under aerobic condition; type: functional, cell-based; outline: as §1
SiHa [22] = test: Antiproliferative activity against human SiHa cells assessed as inhibition of cell growth incubated for 4 hrs under anoxic condition and measured after 5 days regrowth under aerobic condition; type: functional, cell-based; outline: as §1
[23] = Toxicity in NIH-III nude mouse xenografted with human HCT-116 cells expressing NfsA of Escherichia coli assessed as body weight loss at 1000 micromol/kg, ip BID; type: organism-based; settings: in vivo, at 1000 µmol/kg
[24] = Toxicity in NIH-III nude mouse xenografted with human HCT-116 cells expressing NfsA of Escherichia coli assessed as body weight loss at 1000 micromol/kg, ip BID measured on day 16; type: organism-based; settings: in vivo, 384 h, dose 1000 µmol/kg, time 16 day
[25] = Metabolic stability in mouse liver microsome assessed as half life in presence of NADPH by LC-MS/MS analysis; type: ADME; settings: liver microsomes
Outline: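 Male mouse hepatic microsomes incubated with prodrug for 30 min, with or without NADPH cofactor. Percentage of parent compound remaining tracked from triplicate incubations. Half-life estimated from this loss.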

HCT-116 [26] = test: Antiproliferative activity against human HCT-116 cells in three-dimensional cell culture multicellular layers assessed as log cell killing under anoxic condition at 100 uM; type: functional
Outline: (§5)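 HCT116 three-dimensional multicellular layers exposed to 100 μM prodrug under aerobic or anoxic conditions. Clonogenic survivors per MCL counted. Log cell kill = log CS(control) − log CS(treated). Mean of ≥3 independent experiments.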

[27] = Toxicity in NIH-III nude mouse xenografted with human HCT-116 cells expressing NfsA of Escherichia coli assessed as body weight loss at 1000 micromol/kg, ip BID measured on day 6; type: organism-based; settings: in vivo, 144 h, at 1000 µmol/kg, time 6 day
HCT-116 [28] = test: Antiproliferative activity against human HCT-116 cells in three-dimensional cell culture multicellular layers assessed as log cell killing under aerobic condition at 100 uM; type: functional; outline: as §5

Structure (SMILES) | IC50 (HCT-116 [1]) [µM] | fold change (FC) (HCT-116 [2]) | Ratio IC50 [3] | Ratio IC50 [4] | Ratio IC50 [5] | IC50 (HCT-116 [6]) [µM] | IC50 (NCI-H1299 [7]) [µM] | fold change (FC) (HCT-116 [9]) | Ratio IC50 [10] | Ratio IC50 [11] | logD [12] | IC50 (SiHa [13]) [µM] | IC50 (HCT-116 [14]) [µM] | IC50 (NCI-H1299 [15]) [µM] | IC50 (NCI-H1299 [16]) [µM] | Ratio IC50 [17] | IC50 (HCT-116 [19]) [µM] | IC50 (HCT-116 [20]) [µM] | IC50 (HCT-116 [21]) [µM] | IC50 (SiHa [22]) [µM] | other results
CS(=O)(=O)OCCN(CCBr)c1c(C(=O)NCCO)cc([N+](=O)[O-])cc1[N+](=O)[O-] | 41 | 100500 | 2375 | 293 | 15 | 0.14 | 7.4 | 29 | 7 | 4125 | 1 | 19 | 1.1 | 114 | 0.048 | 60 | 66 | 0.016 | 2.5 | 2.7 | IC50 (HCT-116 [8]): 38 µM; Ratio IC50 [18]: 15
CCS(=O)(=O)c1cc([N+](=O)[O-])c(C(=O)N2CCN(C(C)C)CC2)cc1N(CCBr)CCBr |  | 0.9 | 73 |  | 0.7 |  | 67 | 351 |  | 131 | 2.5 |  | 70 | 49 | 0.685 | 0.9 | 65 | 0.496 |  |  | 
CCN1CCN(C(=O)c2cc(N(CCBr)CCBr)c(S(C)(=O)=O)cc2[N+](=O)[O-])CC1 | 54 | 1.2 | 406 | 82 | 1 | 0.66 | 71 | 825 | 16 | 740 | 1.7 | 164 | 49 | 71 | 0.175 | 1.6 | 77 | 0.104 | 21 | 10 | Activity [23]: < 10%; IC50 (HCT-116 [8]): 145 µM; Activity [24]: Non-Toxic; half-life [25]: 6.05 min; LCK (HCT-116 [26]): 0.016; Activity [27]: <= 7%; LCK (HCT-116 [28]): 2.3; Ratio IC50 [18]: 6.9
CN1CCN(C(=O)c2cc(N(CCBr)CCOS(C)(=O)=O)c(S(C)(=O)=O)cc2[N+](=O)[O-])CC1 | 139 |  |  | 87 |  | 1.6 |  |  | 12 |  | 0.3 | 561 |  |  |  |  |  |  | 23 | 47 | IC50 (HCT-116 [8]): 368 µM; LCK (HCT-116 [26]): 0.016; LCK (HCT-116 [28]): 2.3; Ratio IC50 [18]: 16
CCS(=O)(=O)c1cc([N+](=O)[O-])c(C(=O)N2CCN(C)CC2)cc1N(CCBr)CCBr |  | 1.1 | 156 |  | 1.5 |  | 58 | 709 |  | 359 | 2.2 |  | 73 | 85 | 0.546 | 1.1 | 83 | 0.231 |  |  | 
CC(C)N1CCN(C(=O)c2cc(N(CCBr)CCBr)c(S(C)(=O)=O)cc2[N+](=O)[O-])CC1 |  | 0.9 | 206 |  | 0.9 |  | 69 | 1943 |  | 462 | 1.9 |  | 53 | 59 | 0.287 | 1.2 | 61 | 0.132 |  |  | 
CCN1CCN(C(=O)c2cc(N(CCBr)CCBr)c(S(=O)(=O)CC)cc2[N+](=O)[O-])CC1 | 60 | 0.9 | 121 | 21 | 1.2 | 2.8 | 54 | 5178 | 11 | 511 | 2.1 | 253 | 62 | 67 | 0.552 | 1.5 | 95 | 0.186 | 27 | 23 | Activity [23]: < 10%; IC50 (HCT-116 [8]): 142 µM; Activity [24]: Non-Toxic; LCK (HCT-116 [26]): 0.016; Activity [27]: <= 7%; LCK (HCT-116 [28]): 2.3; Ratio IC50 [18]: 5.3
CCN1CCN(C(=O)c2cc(N(CCBr)CCOS(C)(=O)=O)c(S(=O)(=O)CC)cc2[N+](=O)[O-])CC1 | 122 |  |  | 44 |  | 2.8 |  |  | >20 |  | 1 | > 300 |  |  |  |  |  |  | 18 | 15 | LCK (HCT-116 [26]): 0.016; LCK (HCT-116 [28]): 2.3
CCN1CCN(C(=O)c2cc(N(CCBr)CCOS(C)(=O)=O)c(S(C)(=O)=O)cc2[N+](=O)[O-])CC1 [CP-506] | 112 |  |  | 93 |  | 1.2 |  |  | 21 |  | 0.6 | 459 |  |  |  |  |  |  | 14 | 22 | IC50 (HCT-116 [8]): 288 µM; half-life [25]: 41.2 min; LCK (HCT-116 [26]): 0.016; LCK (HCT-116 [28]): 2.3; Ratio IC50 [18]: 21
CN1CCN(C(=O)c2cc(N(CCBr)CCBr)c(S(C)(=O)=O)cc2[N+](=O)[O-])CC1 | 82 | 1.1 | 636 | 93 | 1 | 0.88 | 102 | 1531 | 15 | 1146 | 1.4 | 241 | 70 | 98 | 0.154 | 1.5 | 102 | 0.089 | 24 | 16 | IC50 (HCT-116 [8]): 160 µM; LCK (HCT-116 [26]): 0.016; LCK (HCT-116 [28]): 2.3; Ratio IC50 [18]: 6.6
